{"source": "ChEMBL document CHEMBL5550082", "about": "“Discovery of pyrazolo[3,4-d]pyrimidines as novel mitogen-activated protein kinase kinase 3 (MKK3) inhibitors” (Bioorg Med Chem, 2024)", "note": "Calls of active or inactive are those of the source. The calls are words filed in the database; no cut-off is given here.", "data": [{"test_system": "not listed separately", "test": "Inhibition of N-terminal GST-tagged recombinant human MKK3 […]/T193E mutant expressed in baculovirus infected Sf9 insect cells using STK-3-biotin as substrate at 5 uM preincubated for 30 mins followed by substrate/ATP addition measured after 90 mins by TR-FRET assay relative to control", "conditions": "time 120.0 min", "summary_of_the_method": "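GST-tagged MKK3 S189E/T193E (MKK3E), glutathione-purified from baculovirus-infected Sf9 cells, was used at 100 nM. It was preincubated 30 min at room temperature with compound, then 1 µM ATP and 1 µM STK-3-biotin peptide were added and reacted at least 90 min at 30 °C. Reactions were stopped with Eu-antibody and streptavidin-XL665, and HTRF was read as the 665/620 nm ratio.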", "values": [{"smiles": "CC(C)(C)n1nc(-c2ccnc3ccccc23)c2c(N)ncnc21", "inhibition": "3.4%"}, {"smiles": "CC(C)(C)n1nc(-c2cc(F)c(O)c(F)c2)c2c(N)ncnc21", "inhibition": "44.9%"}, {"smiles": "CC(C)(C)n1nc(-c2ccccc2)c2c(N)ncnc21", "inhibition": "34.8%"}, {"smiles": "CC(C)(C)n1nc(-c2ccc3[nH]ccc3c2)c2c(N)ncnc21", "inhibition": "58.2%"}, {"smiles": "CC(C)(C)n1nc(-c2ccc(F)c(C(=O)NCCO)c2)c2c(N)ncnc21", "inhibition": "5.2%"}, {"smiles": "CC(C)NC(=O)c1ccc(-c2nn(C(C)(C)C)c3ncnc(N)c23)cc1", "inhibition": "26.4%"}, {"smiles": "CC(C)(C)n1nc(-c2ccc(N)c3ccccc23)c2c(N)ncnc21", "inhibition": "54.8%"}, {"smiles": "CC(C)(C)n1nc(-c2cccc(Cl)c2)c2c(N)ncnc21", "inhibition": "19.8%"}, {"smiles": "CC(C)(C)n1nc(-c2ccc(F)c(C#N)c2)c2c(N)ncnc21", "inhibition": "35.6%"}, {"smiles": "CC(C)(C)n1nc(-c2ccc(S(=O)(=O)NC3CC3)cc2)c2c(N)ncnc21", "inhibition": "12.6%"}, {"smiles": "CC(C)(C)n1nc(-c2cccc3cn[nH]c23)c2c(N)ncnc21", "inhibition": "inactive"}, {"smiles": "CC(C)(C)n1nc(-c2cccc(C#N)c2)c2c(N)ncnc21", "inhibition": "inactive"}, {"smiles": "CC(C)(C)n1nc(-c2ccc(F)c(Cl)c2)c2c(N)ncnc21", "inhibition": "39.3%"}, {"smiles": "CC(C)(C)n1nc(-c2ccccc2F)c2c(N)ncnc21", "inhibition": "37.4%"}, {"smiles": "CC(C)(C)n1nc(-c2cccc3cnccc23)c2c(N)ncnc21", "inhibition": "12.4%"}, {"smiles": "CC(C)(C)n1nc(-c2cc(Cl)cc(Cl)c2)c2c(N)ncnc21", "inhibition": "23.4%"}, {"smiles": "CC(C)(C)n1nc(-c2cccc(C(=O)NC3CC3)c2)c2c(N)ncnc21", "inhibition": "7.1%"}, {"smiles": "CC(C)(C)n1nc(-c2cccc(Cl)c2F)c2c(N)ncnc21", "inhibition": "35.2%"}, {"smiles": "CC(C)(C)n1nc(-c2ccc3ncccc3c2)c2c(N)ncnc21", "inhibition": "28.2%"}]}, {"test_system": "not listed separately", "test": "Aqueous solubility of compound", "format": "physicochemical", "conditions": "water (aqueous)", "units": {"solubility": "µg/mL"}, "values": [{"smiles": "CC(C)n1nc(-c2cc3cc(O)ccc3[nH]2)c2c(N)ncnc21", "solubility": 6}]}, {"molecular_target": "T1, Dual specificity mitogen-activated protein kinase kinase 3 (Homo sapiens, UniProt P46734)", "T1 sequence (P46734 whole entry)": "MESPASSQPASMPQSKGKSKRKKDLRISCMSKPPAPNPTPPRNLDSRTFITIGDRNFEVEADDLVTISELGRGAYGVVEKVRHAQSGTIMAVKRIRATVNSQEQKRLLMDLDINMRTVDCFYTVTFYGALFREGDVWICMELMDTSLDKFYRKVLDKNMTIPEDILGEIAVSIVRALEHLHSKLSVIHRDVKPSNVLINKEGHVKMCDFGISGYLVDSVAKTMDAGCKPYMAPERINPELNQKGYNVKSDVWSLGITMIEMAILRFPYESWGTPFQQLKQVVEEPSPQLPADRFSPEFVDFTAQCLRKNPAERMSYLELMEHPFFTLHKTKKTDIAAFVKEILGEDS", "test": "Displacement of tracer K-9 from C-terminal NanoLuc fused full-length MKK3 (unknown origin) transfected in HEK293T cells by BRET assay", "format": "cell-based", "conditions": "not given", "summary_of_the_method": "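HEK293T cells in DMEM with 10 % FBS were transiently transfected with full-length wild-type MKK3 carrying a C-terminal NanoLuc fusion and cultured 48 h at 37 °C. The cells were then resuspended in Opti-MEM at 2×10^5 cells/mL. Tracer K-9 was added at 1.0 μM final with compound dilutions (2 % DMSO final) for 2 h. After NanoLuc substrate plus extracellular inhibitor, emissions at 460 and 610 nm were read as mBRET, normalized, and fitted to give IC50.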", "units": {"IC50": "µM"}, "values": [{"smiles": "CC(C)(C)n1nc(-c2cc(F)c(O)c(F)c2)c2c(N)ncnc21", "IC50": 145}]}, {"molecular_target": "Death-associated protein kinase 3 (Homo sapiens) (UniProt O43293)", "sequence (O43293 whole entry, looked up)": "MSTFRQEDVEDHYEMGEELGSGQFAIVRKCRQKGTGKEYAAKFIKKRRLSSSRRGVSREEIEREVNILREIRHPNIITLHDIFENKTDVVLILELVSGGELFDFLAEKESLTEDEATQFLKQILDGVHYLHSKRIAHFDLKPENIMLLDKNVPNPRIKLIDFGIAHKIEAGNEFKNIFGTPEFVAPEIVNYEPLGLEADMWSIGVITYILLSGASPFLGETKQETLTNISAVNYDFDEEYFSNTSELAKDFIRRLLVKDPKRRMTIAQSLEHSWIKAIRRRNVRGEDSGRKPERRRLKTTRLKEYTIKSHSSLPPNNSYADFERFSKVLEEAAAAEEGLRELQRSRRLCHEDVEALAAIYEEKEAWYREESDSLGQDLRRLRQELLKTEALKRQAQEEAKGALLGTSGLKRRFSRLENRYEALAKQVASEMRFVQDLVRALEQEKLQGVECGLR", "test": "Displacement of Eu-Streptavidin from human DAPK3 by TR-FRET assay", "conditions": "not given", "summary_of_the_method": "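Human DAPK3, biotinylated in vivo during expression, tested in a TR-FRET assay measuring competitive displacement of a generic ATP-competitive fluorescent tracer. Compound tested at a single concentration of 1 µM. Displacement is relative to vehicle: DMSO sets 0 % and a reference inhibitor specific to the kinase sets 100 %.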", "values": [{"smiles": "CC(C)(C)n1nc(-c2cc(F)c(O)c(F)c2)c2c(N)ncnc21", "Activity": "> 80%"}, {"smiles": "CC(C)n1nc(-c2cc3cc(O)ccc3[nH]2)c2c(N)ncnc21", "Activity": "Active"}]}]}
